According to ChEMBL document CHEMBL3734652, “Pyrrolo[3,4-c]pyridine-1,3(2H)-diones: A Novel Antimycobacterial Class Targeting Mycobacterial Respiration” (J Med Chem, 2015):
Values after ≈ are worked out from the molar mass of the structure shown.

Tests used:
[1] = system: Mus musculus; test: Ratio of AUC (0 to infinity) in C57/BL6 mouse at 20 mg/kg, po co-administered with amino-benzotriazole to AUC (0 to infinity) in C57/BL6 mouse at 20 mg/kg, po without co-administration of amino-benzotriazole; assay type: ADME, organism-based; details: in vivo
[2] = system: Mycobacterium tuberculosis; test: Antimicrobial activity against GFP expressing recombinant Mycobacterium tuberculosis H37RvMA under GAST/Fe medium assessed as growth inhibition after 14 days by broth microdilution method; assay type: functional; details: 336 h
[3] = system: Mycobacterium tuberculosis; test: Antimicrobial activity against Mycobacterium tuberculosis H37RvMA under GAST/Fe medium assessed as growth inhibition after 14 days by alamar blue assay; assay type: functional; details: 336 h
Outline: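 Broth microdilution in GAST/Fe medium against fully virulent Mtb H37RvMa or its derived strains (cytochrome bd oxidase deletion ΔcydKO; qcrB Ala317Thr point mutant). Plates were incubated 14 days, growth was read by Alamar Blue, and MIC90 was taken as the potency value.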

[4] = Kinetic solubility in FaSSIF at pH 6.5 after 2 hours at 25 degC by shake flask method; assay type: physicochemical; details: read-out: Kinetic_solubility
[5] = system: Vero; test: Cytotoxicity against African green monkey Vero cells assessed as cell viability by MTT assay; assay type: cell-based; details: Chlorocebus sabaeus
Outline: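 VERO kidney epithelial cells from African green monkey were exposed to compounds at concentrations up to 100 μM, and IC₅₀ was reported.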

[6] = system: Mycobacterium tuberculosis; test: Antimicrobial activity against GFP expressing recombinant Mycobacterium tuberculosis H37RvMA under 7H9 medium assessed as growth inhibition after 14 days by broth microdilution method; assay type: functional; details: 336 h
[7] = system: Mycobacterium tuberculosis; test: Antimicrobial activity against clinical isolates of Mycobacterium tuberculosis SAWC 2371 Haarlem under 7H9 medium assessed as growth inhibition after 14 days by alamar blue assay; assay type: functional; details: 336 h
[8] = system: Mycobacterium tuberculosis; test: Antimicrobial activity against clinical isolates of Mycobacterium tuberculosis SAWC 3385 Cas1/Delhi under 7H9 medium assessed as growth inhibition after 14 days by alamar blue assay; assay type: functional; details: 336 h
[9] = system: Mycobacterium tuberculosis; test: Antimicrobial activity against clinical isolates of Mycobacterium tuberculosis SAWC 3906 Atyp-beijing under 7H9 medium assessed as growth inhibition after 14 days by alamar blue assay; assay type: functional; details: 336 h
[10] = system: Mycobacterium tuberculosis; test: Antimicrobial activity against clinical isolates of Mycobacterium tuberculosis SAWC 3933 LCC under 7H9 medium assessed as growth inhibition after 14 days by alamar blue assay; assay type: functional; details: 336 h
[11] = system: Liver microsome; test: Intrinsic clearance in human liver microsomes assessed per mg of protein at 0.1 uM by LC-MS/MS method in presence or absence of NADPH; assay type: ADME
[12] = system: Liver microsome; test: Intrinsic clearance in rat liver microsomes assessed per mg of protein at 0.1 uM by LC-MS/MS method in presence or absence of NADPH; assay type: ADME
[13] = Intrinsic clearance in mouse liver microsomes assessed per mg of protein at 0.1 uM by LC-MS/MS method in presence or absence of NADPH; assay type: ADME
[14] = Metabolic stability in human liver S9 fractions assessed as residual compound at 0.1 uM after 40 mins by LC-MS/MS method in presence or absence of NADPH; assay type: ADME; details: read-out: Stability
[15] = Half life in human plasma at 0.1 uM by LC-MS/MS method; assay type: ADME, cell-free
[16] = Octanol-phosphate buffer partition coefficient, log D of the compound at 100 uM at pH 7.4 after 3 hrs by shake flask method; assay type: physicochemical
[17] = Plasma protein binding in human at 5 uM preincubated for 1 hr by LC-MS/MS method; assay type: ADME, cell-free; details: read-out: PPB (converted)
[18] = Apparent half-life in anesthetized C57/BL6 mouse at 5 mg/kg, iv by LC-MS method; assay type: ADME, organism-based; details: in vivo, read-out: t1/2(app) (converted)
Outline: (§1)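 C57/BL6 mice were given a single dose of 5 mg/kg iv or 20 mg/kg po. Each dose was tested alone and co-dosed with aminobenzotriazole, a nonspecific cytochrome P450 inhibitor. Plasma exposure was followed, and each parameter is the mean of three animals.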

[19] = Apparent half-life in C57/BL6 mouse at 20 mg/kg, po by LC-MS method; assay type: ADME, organism-based; details: in vivo, read-out: t1/2(app) (converted); outline: as §1
[20] = Apparent half-life in anesthetized C57/BL6 mouse at 5 mg/kg, iv co-administered with amino-benzotriazole by LC-MS method; assay type: ADME, organism-based; details: in vivo, read-out: t1/2(app) (converted); outline: as §1
[21] = Apparent half-life in C57/BL6 mouse at 20 mg/kg, po co-administered with amino-benzotriazole by LC-MS method; assay type: ADME, organism-based; details: in vivo, read-out: t1/2(app) (converted); outline: as §1
[22] = Total clearance in anesthetized C57/BL6 mouse at 5 mg/kg, iv by LC-MS method; assay type: ADME, organism-based; details: in vivo; outline: as §1
[23] = Total clearance in anesthetized C57/BL6 mouse at 5 mg/kg, iv co-administered with amino-benzotriazole by LC-MS method; assay type: ADME, organism-based; details: in vivo; outline: as §1
[24] = Volume of distribution in anesthetized C57/BL6 mouse at 5 mg/kg, iv by LC-MS method; assay type: ADME, organism-based; details: in vivo; outline: as §1
[25] = Volume of distribution in anesthetized C57/BL6 mouse at 5 mg/kg, iv co-administered with amino-benzotriazole by LC-MS method; assay type: ADME, organism-based; details: in vivo; outline: as §1
[26] = Cmax in anesthetized C57/BL6 mouse at 5 mg/kg, iv by LC-MS method; assay type: ADME, organism-based; design: dose 5 mg/kg, route intravenous; details: in vivo; outline: as §1
[27] = Cmax in C57/BL6 mouse at 20 mg/kg, po by LC-MS method; assay type: ADME, organism-based; design: dose 20 mg/kg, route oral; details: in vivo; outline: as §1
[28] = Cmax in anesthetized C57/BL6 mouse at 5 mg/kg, iv co-administered with amino-benzotriazole by LC-MS method; assay type: ADME, organism-based; design: dose 5 mg/kg, route intravenous; details: in vivo; outline: as §1
[29] = Cmax in C57/BL6 mouse at 20 mg/kg, po co-administered with amino-benzotriazole by LC-MS method; assay type: ADME, organism-based; design: dose 20 mg/kg, route oral; details: in vivo; outline: as §1
[30] = Tmax in anesthetized C57/BL6 mouse at 5 mg/kg, iv by LC-MS method; assay type: ADME, organism-based; details: in vivo; outline: as §1
[31] = Tmax in C57/BL6 mouse at 20 mg/kg, po by LC-MS method; assay type: ADME, organism-based; details: in vivo; outline: as §1
[32] = Tmax in anesthetized C57/BL6 mouse at 5 mg/kg, iv co-administered with amino-benzotriazole by LC-MS method; assay type: ADME, organism-based; details: in vivo; outline: as §1
[33] = Tmax in C57/BL6 mouse at 20 mg/kg, po co-administered with amino-benzotriazole by LC-MS method; assay type: ADME, organism-based; details: in vivo; outline: as §1
[34] = AUC (0 to infinity) in anesthetized C57/BL6 mouse at 5 mg/kg, iv by LC-MS method; assay type: ADME, organism-based; design: dose 5 mg/kg, route intravenous, time infinity; details: in vivo; outline: as §1
[35] = AUC (0 to infinity) in C57/BL6 mouse at 20 mg/kg, po by LC-MS method; assay type: ADME, organism-based; design: dose 20 mg/kg, route oral, time infinity; details: in vivo; outline: as §1
[36] = AUC (0 to infinity) in anesthetized C57/BL6 mouse at 5 mg/kg, iv co-administered with amino-benzotriazole by LC-MS method; assay type: ADME, organism-based; design: dose 5 mg/kg, route intravenous, time infinity; details: in vivo; outline: as §1
[37] = AUC (0 to infinity) in C57/BL6 mouse at 20 mg/kg, po co-administered with amino-benzotriazole by LC-MS method; assay type: ADME, organism-based; design: dose 20 mg/kg, route oral, time infinity; details: in vivo; outline: as §1
[38] = Oral bioavailability in C57/BL6 mouse at 20 mg/kg by LC-MS method; assay type: ADME, organism-based; details: in vivo; outline: as §1
[39] = Oral bioavailability in C57/BL6 mouse at 20 mg/kg co-administered with amino-benzotriazole by LC-MS method; assay type: ADME, organism-based; details: in vivo; outline: as §1
[40] = Ratio of Cmax in C57/BL6 mouse at 20 mg/kg, po co-administered with amino-benzotriazole to MIC90 for Mycobacterium tuberculosis H37RvMA in GAST/Fe medium
[41] = Metabolic stability in human liver microsomes assessed as residual compound at 0.1 uM after 30 mins by LC-MS/MS method in presence or absence of NADPH; assay type: ADME; details: read-out: Stability
[42] = Metabolic stability in rat liver microsomes assessed as residual compound at 0.1 uM after 30 mins by LC-MS/MS method in presence or absence of NADPH; assay type: ADME; details: read-out: Stability
[43] = Metabolic stability in mouse liver microsomes assessed as residual compound at 0.1 uM after 30 mins by LC-MS/MS method in presence or absence of NADPH; assay type: ADME; details: read-out: Stability
[44] = system: CHO; test: Cytotoxicity against CHO cells assessed as cell viability by MTT assay; assay type: cell-based; details: Cricetulus griseus
[45] = system: Plasma; test: Drug level in C57/BL6 mouse plasma treated with ethyl 7-Amino-2-benzyl-4-methyl-1,3-dioxo-2,3-dihydro-1Hpyrrolo[3,4-c]pyridine-6-carboxylate by LC-MS analysis in absence of NADPH; assay type: ADME, cell-free
[46] = system: Liver; test: Drug level in BALB/c mouse liver microsomes treated with ethyl 7-Amino-2-benzyl-4-methyl-1,3-dioxo-2,3-dihydro-1Hpyrrolo[3,4-c]pyridine-6-carboxylate at 10 uM after 1 hr by LC-MS analysis in absence of NADPH; assay type: ADME
[47] = system: Mycobacterium tuberculosis; test: Drug level in supernatant of Mycobacterium tuberculosis treated with Ethyl 7-Amino-2-benzyl-4-methyl-1,3-dioxo-2,3-dihydro-1Hpyrrolo[3,4-c]pyridine-6-carboxylate in absence of NADPH; assay type: ADME, organism-based
[48] = system: Liver; test: Drug level in BALB/c mouse liver microsomes treated with 7-Amino-2-benzyl-4-methyl-6-(3-methyl-1,2,4-oxadiazol-5-yl)-1H-pyrrolo[3,4-c]pyridine-1,3(2H)-dione at 10 uM after 1 hr by LC-MS analysis; assay type: ADME
[49] = system: Plasma; test: Drug metabolism in C57/BL6 mouse plasma treated with 7-Amino-2-benzyl-4-methyl-6-(3-methyl-1,2,4-oxadiazol-5-yl)-1H-pyrrolo[3,4-c]pyridine-1,3(2H)-dione by LC-MS analysis; assay type: ADME, cell-free

Cc1noc(-c2nc(C)c3c(c2N)C(=O)N(Cc2cccc(Cl)c2)C3=O)n1
Ratio AUC [1]: 10
MIC90 [2]: 0.065 µM
MIC90 [3]: < 0.156 µM
solubility kinetic at 2 h [4]: 72 µM (≈ 27.6 µg/mL)
IC50 [5]: > 100 µM
MIC90 [6]: > 20 µM
MIC90 [7]: 0.6 µM (≈ 0.23 µg/mL)
MIC90 [8]: 0.6 µM (≈ 0.23 µg/mL)
MIC90 [9]: 0.15 µM (≈ 0.0576 µg/mL)
MIC90 [10]: 0.15 µM (≈ 0.0576 µg/mL)
CLint [11]: < 11.6 µL/min/mg
CLint [12]: < 11.6 µL/min/mg
CLint [13]: < 11.6 µL/min/mg
remaining at 40 min, 0.1 µM [14]: 97%
half-life at 0.1 µM [15]: 1.03 h
logD at 3 h, 100 µM [16]: 3.34
fraction unbound at 1 h, 5 µM [17]: 0.033
half-life [18]: 7.01 h
half-life [19]: 2.19 h
half-life [20]: 7.31 h
half-life [21]: 3.39 h
clearance [22]: 171 mL/min/kg
clearance [23]: 94.5 mL/min/kg
Vd [24]: 104 L/kg
Vd [25]: 53.1 L/kg
Cmax [26]: 622 nM
Cmax [27]: 33 nM
Cmax [28]: 1530 nM
Cmax [29]: 167 nM
Tmax [30]: 0.17 h
Tmax [31]: 1 h
Tmax [32]: 0.17 h
Tmax [33]: 0.5 h
AUC(0-inf) [34]: 1.27 µM·h
AUC(0-inf) [35]: 0.133 µM·h
AUC(0-inf) [36]: 2.65 µM·h
AUC(0-inf) [37]: 1.33 µM·h
bioavailability [38]: 2%
bioavailability [39]: 26%
Ratio [40]: 2

Cc1nc(C(=O)O)c(N)c2c1C(=O)N(Cc1ccccc1)C2=O
MIC90 [3]: 3.13 µM (≈ 0.974 µg/mL)
solubility kinetic at 2 h [4]: 177 µM (≈ 55.1 µg/mL)
remaining at 0.5 h, 0.1 µM [41]: 64%
remaining at 0.5 h, 0.1 µM [42]: 71%
remaining at 0.5 h, 0.1 µM [43]: 79%
IC50 [44]: > 100 µM
Drug metabolism [45]: metabolite_detected
Drug metabolism [46]: metabolite_detected
Drug metabolism [47]: metabolite_detected
Drug metabolism [48]: metabolite_detected
Drug metabolism [49]: metabolite_detected
